{"source": "ChEMBL document CHEMBL3272084", "about": "“Adamantane and protoadamantanealkanamines as potential anti-Parkinson agents” (J Med Chem, 1976)", "key": {"Mus musculus [1]": {"system": "Mus musculus", "assay": "Antidepressant activity in CFW mouse assessed as reversal of reserpine-induced hypothermia by measuring temperature index at 0.09 mmol/kg, sc measured every 30 mins up to 1.5 hrs", "type": "functional", "procedure,_shortened": "(§1)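 Groups of five CFW mice received reserpine 4 mg/kg sc. After 2.5 h, rectal temperature was taken. The temperature index (TI) is the sum of the group's mean changes from its mean initial temperature at 30, 60 and 90 min. Scoring: 0 = no effect, 1 = TI 5–10, 2 = TI >10. A run was repeated if the reserpine control TI fell outside −5 to −15.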"}, "[2]": {"assay": "(§2) Acute toxicity in ip dosed albino CFW mouse assessed as mortality measured over 48 hrs", "type": "organism-based", "conditions": "albino CFW, in vivo"}, "[3]": {"assay": "(§3) Acute toxicity in po dosed albino CFW mouse assessed as mortality measured over 48 hrs", "type": "organism-based", "conditions": "albino CFW, in vivo"}, "Mus musculus [4]": {"system": "Mus musculus", "assay": "Antidepressant activity in CFW mouse assessed as reversal of reserpine-induced hypothermia by measuring temperature index at 0.16 mmol/kg, sc measured every 30 mins up to 1.5 hrs", "type": "functional"}, "Mus musculus [5]": {"system": "Mus musculus", "assay": "Antiparkinsonian activity in CFW mouse assessed as reversal of reserpine-induced catalepsy at 0.16 mmol/kg, sc measured every 30 mins up to 1.5 hrs", "type": "functional, organism-based"}, "Rattus norvegicus [6]": {"system": "Rattus norvegicus", "assay": "Potency index, ratio of compound to amantadine for antiparkinsonian activity in po dosed Wistar rat assessed as reversal of reserpine-induced catalepsy", "type": "functional"}, "Mus musculus [7]": {"system": "Mus musculus", "assay": "Antidepressant activity in CFW mouse assessed as reversal of reserpine-induced hypothermia by measuring temperature index at 0.17 mmol/kg, sc measured every 30 mins up to 1.5 hrs", "type": "functional"}, "Mus musculus [8]": {"system": "Mus musculus", "assay": "Antiparkinsonian activity in CFW mouse assessed as reversal of reserpine-induced catalepsy at 0.17 mmol/kg, sc measured every 30 mins up to 1.5 hrs", "type": "functional, organism-based"}, "Rattus norvegicus [9]": {"system": "Rattus norvegicus", "assay": "Antiparkinsonian activity in Wistar rat assessed as reversal of reserpine-induced catalepsy at 0.14 mmol/kg, po measured every 30 mins up to 1.5 hrs", "type": "functional, organism-based"}, "Mus musculus [10]": {"system": "Mus musculus", "assay": "Antiparkinsonian activity in CFW mouse assessed as reversal of reserpine-induced catalepsy at 0.07 mmol/kg, sc measured every 30 mins up to 1.5 hrs", "type": "functional, organism-based", "procedure,_shortened": "(§4)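 Groups of five CFW mice were given reserpine 4 mg/kg sc, and catalepsy was assessed 2.5 h later. Reversal was scored 0–5: 0 no effect, 1 marginal, 2 significant, 3 marked, 4 approaching complete, 5 complete reversal.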"}, "Rattus norvegicus [11]": {"system": "Rattus norvegicus", "assay": "Antiparkinsonian activity in Wistar rat assessed as reversal of reserpine-induced catalepsy at 0.07 mmol/kg, po measured every 30 mins up to 1.5 hrs", "type": "functional, organism-based"}, "Mus musculus [12]": {"system": "Mus musculus", "assay": "Antiparkinsonian activity in CFW mouse assessed as reversal of reserpine-induced catalepsy at 0.09 mmol/kg, sc measured every 30 mins up to 1.5 hrs", "type": "functional, organism-based", "procedure,_shortened": "as §4"}, "Mus musculus [13]": {"system": "Mus musculus", "assay": "Antiparkinsonian activity in CFW mouse assessed as reversal of reserpine-induced catalepsy at 0.21 mmol/kg, sc measured every 30 mins up to 1.5 hrs", "type": "functional, organism-based"}, "Mus musculus [14]": {"system": "Mus musculus", "assay": "Antidepressant activity in CFW mouse assessed as reversal of reserpine-induced hypothermia by measuring temperature index at 0.21 mmol/kg, sc measured every 30 mins up to 1.5 hrs", "type": "functional"}, "Rattus norvegicus [15]": {"system": "Rattus norvegicus", "assay": "Antiparkinsonian activity in Wistar rat assessed as reversal of reserpine-induced catalepsy at 0.21 mmol/kg, po measured every 30 mins up to 1.5 hrs", "type": "functional, organism-based"}, "Mus musculus [16]": {"system": "Mus musculus", "assay": "Antidepressant activity in CFW mouse assessed as reversal of reserpine-induced hypothermia by measuring temperature index at 0.05 mmol/kg, sc measured every 30 mins up to 1.5 hrs", "type": "functional, organism-based"}, "Mus musculus [17]": {"system": "Mus musculus", "assay": "Antiparkinsonian activity in CFW mouse assessed as reversal of reserpine-induced catalepsy at 0.05 mmol/kg, sc measured every 30 mins up to 1.5 hrs", "type": "functional, organism-based"}, "Mus musculus [18]": {"system": "Mus musculus", "assay": "Antiparkinsonian activity in CFW mouse assessed as reversal of reserpine-induced catalepsy at 0.13 mmol/kg, sc measured every 30 mins up to 1.5 hrs", "type": "functional, organism-based"}, "Mus musculus [19]": {"system": "Mus musculus", "assay": "Antidepressant activity in CFW mouse assessed as reversal of reserpine-induced hypothermia by measuring temperature index at 0.13 mmol/kg, sc measured every 30 mins up to 1.5 hrs", "type": "functional, organism-based"}, "Rattus norvegicus [20]": {"system": "Rattus norvegicus", "assay": "Antiparkinsonian activity in Wistar rat assessed as reversal of reserpine-induced catalepsy at 0.13 mmol/kg, po measured every 30 mins up to 1.5 hrs", "type": "functional, organism-based"}, "Mus musculus [21]": {"system": "Mus musculus", "assay": "Antidepressant activity in CFW mouse assessed as reversal of reserpine-induced hypothermia by measuring temperature index at 0.20 mmol/kg, sc measured every 30 mins up to 1.5 hrs", "type": "functional, organism-based"}, "Mus musculus [22]": {"system": "Mus musculus", "assay": "Antiparkinsonian activity in CFW mouse assessed as reversal of reserpine-induced catalepsy at 0.20 mmol/kg, sc measured every 30 mins up to 1.5 hrs", "type": "functional, organism-based"}, "Mus musculus [23]": {"system": "Mus musculus", "assay": "Antidepressant activity in CFW mouse assessed as reversal of reserpine-induced hypothermia by measuring temperature index at 0.04 mmol/kg, sc measured every 30 mins up to 1.5 hrs", "type": "functional"}, "Mus musculus [24]": {"system": "Mus musculus", "assay": "Antiparkinsonian activity in CFW mouse assessed as reversal of reserpine-induced catalepsy at 0.15 mmol/kg, sc measured every 30 mins up to 1.5 hrs", "type": "functional, organism-based"}, "Rattus norvegicus [25]": {"system": "Rattus norvegicus", "assay": "Antiparkinsonian activity in Wistar rat assessed as reversal of reserpine-induced catalepsy at 0.15 mmol/kg, po measured every 30 mins up to 1.5 hrs", "type": "functional, organism-based"}, "Mus musculus [26]": {"system": "Mus musculus", "assay": "as §2", "type": "organism-based", "conditions": "in vivo, 48 h"}, "Mus musculus [27]": {"system": "Mus musculus", "assay": "as §3", "type": "organism-based", "conditions": "in vivo, 48 h"}, "Mus musculus [28]": {"system": "Mus musculus", "assay": "Antidepressant activity in CFW mouse assessed as reversal of reserpine-induced hypothermia by measuring temperature index at 0.03 mmol/kg, sc measured every 30 mins up to 1.5 hrs", "type": "functional", "procedure,_shortened": "as §1"}}, "note": "The source made the active and inactive calls. No cut-off for these calls is given here.", "data": [{"molecule": "Cl.c1ccc(CCNC2CC3CC4CC(C3)C2C4)cc1", "note": "(stereo in doubt; 12)", "values": [{"measurement": "Activity", "setting": "Mus musculus [1]", "result": 5}, {"measurement": "LD50 at 48 h", "setting": "[2]", "result": 300, "unit": "µmol/kg"}, {"measurement": "LD50 at 48 h", "setting": "[3]", "result": 1000, "unit": "µmol/kg"}]}, {"molecule": "Cl.NC1CC2CC3CC(C2)C1C3", "note": "(stereo not drawn)", "values": [{"measurement": "LD50 at 48 h", "setting": "[2]", "result": 800, "unit": "µmol/kg"}, {"measurement": "LD50 at 48 h", "setting": "[3]", "result": 3200, "unit": "µmol/kg"}, {"measurement": "Activity", "setting": "Mus musculus [4]", "result": "inactive"}, {"measurement": "Activity", "setting": "Mus musculus [5]", "result": "inactive"}]}, {"molecule": "CNCC12CC3CC(CC(C3)C1Br)C2.Cl", "note": "(stereo not drawn)", "values": [{"measurement": "LD50 at 48 h", "setting": "[2]", "result": 1000, "unit": "µmol/kg"}, {"measurement": "Ratio", "setting": "Rattus norvegicus [6]", "result": 2}, {"measurement": "Activity", "setting": "Mus musculus [7]", "result": 5}, {"measurement": "LD50 at 48 h", "setting": "[3]", "result": 1000, "unit": "µmol/kg"}, {"measurement": "Activity", "setting": "Mus musculus [8]", "result": "Active"}, {"measurement": "Activity", "setting": "Rattus norvegicus [9]", "result": "Active"}]}, {"molecule": "c1ccc(CCNC2CC3CC4CC(C3)C2C4)cc1", "note": "(stereo in doubt; 13)", "values": [{"measurement": "Activity", "setting": "Rattus norvegicus [9]", "result": "Active"}, {"measurement": "Activity", "setting": "Mus musculus [10]", "result": "inactive"}]}, {"molecule": "Cl.c1ccc(CNC2CC3CC4CC(C3)C2C4)cc1", "note": "(stereo not drawn)", "values": [{"measurement": "Activity", "setting": "Mus musculus [1]", "result": ">10"}, {"measurement": "Activity", "setting": "Rattus norvegicus [11]", "result": "Active"}, {"measurement": "LD50 at 48 h", "setting": "[2]", "result": 500, "unit": "µmol/kg"}, {"measurement": "LD50 at 48 h", "setting": "[3]", "result": 700, "unit": "µmol/kg"}, {"measurement": "Activity", "setting": "Mus musculus [12]", "result": "Active"}]}, {"molecule": "Cl.Clc1ccc(CNC2CC3CC4CC(C3)C2C4)cc1", "note": "(stereo not drawn)", "values": [{"measurement": "LD50 at 48 h", "setting": "[2]", "result": 600, "unit": "µmol/kg"}, {"measurement": "LD50 at 48 h", "setting": "[3]", "result": 1900, "unit": "µmol/kg"}, {"measurement": "Activity", "setting": "Mus musculus [4]", "result": 5}, {"measurement": "Activity", "setting": "Mus musculus [5]", "result": "inactive"}]}, {"molecule": "NC12CC3CC(CC(C3)C1)C2", "note": "[AMANTADINE]", "values": [{"measurement": "Activity", "setting": "Mus musculus [13]", "result": "inactive"}, {"measurement": "Activity", "setting": "Mus musculus [14]", "result": 5}, {"measurement": "Activity", "setting": "Rattus norvegicus [15]", "result": "Active"}]}, {"molecule": "O=C(O)/C=C\\C(=O)O.c1ccc(CNCC2CC3CC4CC(C3)C2C4)cc1", "note": "(stereo not drawn)", "values": [{"measurement": "Activity", "setting": "Mus musculus [16]", "result": "inactive"}, {"measurement": "LD50 at 48 h", "setting": "[2]", "result": 200, "unit": "µmol/kg"}, {"measurement": "LD50 at 48 h", "setting": "[3]", "result": 500, "unit": "µmol/kg"}, {"measurement": "Activity", "setting": "Mus musculus [17]", "result": "inactive"}]}, {"molecule": "CN(C)CC12CC3CC(CC(C3)C1Br)C2.Cl", "note": "(stereo not drawn)", "values": [{"measurement": "LD50 at 48 h", "setting": "[2]", "result": 500, "unit": "µmol/kg"}, {"measurement": "LD50 at 48 h", "setting": "[3]", "result": 1300, "unit": "µmol/kg"}, {"measurement": "Activity", "setting": "Mus musculus [18]", "result": "inactive"}, {"measurement": "Activity", "setting": "Mus musculus [19]", "result": "inactive"}, {"measurement": "Activity", "setting": "Rattus norvegicus [20]", "result": "Active"}]}, {"molecule": "CN(C)CC1(O)CC2CC3CC(C2)C1C3.Cl", "note": "(stereo not drawn)", "values": [{"measurement": "LD50 at 48 h", "setting": "[2]", "result": 1200, "unit": "µmol/kg"}, {"measurement": "LD50 at 48 h", "setting": "[3]", "result": 1600, "unit": "µmol/kg"}, {"measurement": "Activity", "setting": "Mus musculus [21]", "result": "inactive"}, {"measurement": "Activity", "setting": "Mus musculus [22]", "result": "inactive"}]}, {"molecule": "CNCCC12CC3CC(CC(C3)C1Cl)C2.Cl", "note": "(stereo not drawn)", "values": [{"measurement": "Activity", "setting": "Mus musculus [23]", "result": ">10"}, {"measurement": "LD50 at 48 h", "setting": "[2]", "result": 600, "unit": "µmol/kg"}, {"measurement": "LD50 at 48 h", "setting": "[3]", "result": 1500, "unit": "µmol/kg"}, {"measurement": "Activity", "setting": "Mus musculus [24]", "result": "Active"}, {"measurement": "Activity", "setting": "Rattus norvegicus [25]", "result": "Active"}]}, {"molecule": "Cl.c1ccc(CCNC2CC3CC4CC(C3)C2C4)cc1", "note": "(stereo in doubt; 13)", "values": [{"measurement": "LD50", "setting": "Mus musculus [26]", "result": 0.2, "unit": "mmol/kg"}, {"measurement": "LD50", "setting": "Mus musculus [27]", "result": 0.5, "unit": "mmol/kg"}, {"measurement": "Activity", "setting": "Mus musculus [28]", "result": 5}]}]}
